The record followed here is ChEMBL document CHEMBL4261512, “Discovery of novel trimethoxy-ring BRD4 bromodomain inhibitors: AlphaScreen assay, crystallography and cell-based assay” (Medchemcomm, 2017).

In experiment [1] the target is T1, Bromodomain-containing protein 4 (Homo sapiens, UniProt O60885). Description: Inhibition of SGRG-K(Ac)-GG-K(Ac)-GLGK(Ac)-GGA-K(Ac)-RHRKVGG-K(Biotin) binding to N-terminal 6xHis-tagged human BRD4 bromodomain 1 expressed in Escherichia coli BL21 (DE3) at 50 uM preincubated for 10 mins followed by peptide addition and measured after 10 mins by AlphaScreen assay relative to control. The gist of the method:
(§1)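 AlphaScreen peptide displacement. His-tagged BRD4 BD1 preincubated 10 min at room temperature with compound in buffer (0.1% Triton X-100, 1 mM DTT, 0.1% BSA). Then 25 nM biotinylated tetra-acetylated H4-type peptide added for 10 min, Ni-chelate acceptor beads for 30 min, and streptavidin donor beads for 30 min in subdued light. Alpha signal read; JQ-1 as control. IC50 from four-parameter log-logistic fit.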

Experiment [2] relates to MV4-11. Put plainly: Induction of apoptosis in human MV4-11 cells assessed as late apoptotic cells after 72 hrs by annexin-V-FITC/propidium iodide staining-based flow cytometric method (reference value: 2.14%). Format: functional. The gist of the method: (§2)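 MV4-11 cells seeded at 3 × 10⁵ in 6-well plates, settled 30 min, then given compound or DMSO for 72 h. Resuspended in 1× binding buffer with Annexin V-FITC for 15 min at room temperature in the dark, then PI added 5 min before flow cytometry. Populations quantified with the instrument software.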

Experiment [3] deals with MV4-11. Put plainly: Induction of apoptosis in human MV4-11 cells assessed as viable cells after 72 hrs by annexin-V-FITC/propidium iodide staining-based flow cytometric method (reference value: 96.2%). Format: functional. The gist of the method: as §2
For orientation: Flow cytometry measures light scatter and fluorescence of single cells or particles in a stream.

Experiment [4] has as its system MV4-11. Description: Induction of apoptosis in human MV4-11 cells assessed as necrotic cells after 72 hrs by annexin-V-FITC/propidium iodide staining-based flow cytometric method (reference value: 0%). Format: functional. The gist of the method:
as §2

Experiment [5] relates to MV4-11. Put plainly: Cell cycle arrest in human MV4-11 cells assessed as accumulation at G1 phase after 24 hrs by propidium iodide staining-based flow cytometric method (reference value: 54.50%). It is filed as functional.
In experiment [6] the test system is MV4-11. Put plainly: Cell cycle arrest in human MV4-11 cells assessed as accumulation at G2 phase after 24 hrs by propidium iodide staining-based flow cytometric method (reference value: 11.98%). Format: functional.
In experiment [7] the test system is MV4-11. Put plainly: Induction of apoptosis in human MV4-11 cells assessed as early apoptotic cells after 72 hrs by annexin-V-FITC/propidium iodide staining-based flow cytometric method (reference value: 1.64%). It is filed as functional. A digest of the protocol:
as §2

Experiment [8] has as its system MV4-11. Put plainly: Cell cycle arrest in human MV4-11 cells assessed as accumulation at S phase after 24 hrs by propidium iodide staining-based flow cytometric method (reference value: 33.52%). It is filed as functional.
For experiment [9], the target named is T1, Bromodomain-containing protein 4. Put plainly: Inhibition of SGRG-K(Ac)-GG-K(Ac)-GLGK(Ac)-GGA-K(Ac)-RHRKVGG-K(Biotin) binding to N-terminal 6xHis-tagged human BRD4 bromodomain 1 expressed in Escherichia coli BL21 (DE3) preincubated for 10 mins followed by peptide addition and measured after 10 mins by AlphaScreen assay. The gist of the method:
as §1
A general note: Alpha assays give light when donor and acceptor beads are brought close together.

Experiment [10] deals with MV4-11. Put plainly: Induction of apoptosis in human MV4-11 cells assessed as late apoptotic cells at 50 uM after 72 hrs by annexin-V-FITC/propidium iodide staining-based flow cytometric method (reference value: 2.14%). Format: functional. A digest of the protocol:
as §2

The test system of experiment [11] is MV4-11. Put plainly: Cell cycle arrest in human MV4-11 cells assessed as accumulation at G1 phase at 50 uM after 24 hrs by propidium iodide staining-based flow cytometric method (reference value: 54.50%). Format: functional.
Experiment [12] addresses T1, Bromodomain-containing protein 4. Put plainly: Binding affinity to N-terminal 6xHis-tagged human BRD4 bromodomain 1 expressed in Escherichia coli BL21 (DE3) assessed as change in melting temperature at 200 uM by SYPRO orange dye-based RT-PCR method (reference value: 0 degC).
Experiment [13] has as its system MV4-11. Description: Induction of apoptosis in human MV4-11 cells assessed as necrotic cells at 50 uM after 72 hrs by annexin-V-FITC/propidium iodide staining-based flow cytometric method (reference value: 0%). Format: functional. The gist of the method:
as §2

Experiment [14] deals with MV4-11. Put plainly: Cell cycle arrest in human MV4-11 cells assessed as accumulation at G2 phase at 50 uM after 24 hrs by propidium iodide staining-based flow cytometric method (reference value: 11.98%). It is filed as functional.
The subject of experiment [15] is MV4-11. Description: Induction of apoptosis in human MV4-11 cells assessed as viable cells at 50 uM after 72 hrs by annexin-V-FITC/propidium iodide staining-based flow cytometric method (reference value: 96.2%). It is filed as functional. Particulars: MV4-11, 72 h, read-out: Activity. The gist of the method:
as §2

The test system of experiment [16] is MV4-11. Put plainly: Antiproliferative activity against human MV4-11 cells after 7 days by Alamar blue assay. It is filed as functional, cell-based. The gist of the method:
(§3)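 MV4-11 cells in RPMI 1640 with 10% FBS and 1% Pen/Strep at 37 °C, 5% CO2. Seeded at 1 × 10⁵–3 × 10⁵, settled 30 min, then given graded compound concentrations or DMSO for three or seven days. Alamar Blue added for 3 h at 37 °C; fluorescence read at ex 544/em 590 nm. Viability normalized to control; IC50 fitted from the dose–response.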

Experiment [17] deals with T1, Bromodomain-containing protein 4. Description: Inhibition of BRD4 in human MV4-11 cells assessed as downregulation of Bcl-2 gene expression after 6 hrs by qRT-PCR method. It is filed as cell-based. The gist of the method: (§4)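 MV4-11 cells given compound at varied concentrations (10 and 30 μM) for 6 h. Bcl-2, c-Myc and CDK6 transcripts quantified by real-time quantitative PCR relative to untreated control.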
In general terms: Real-time PCR tracks product formation cycle by cycle.

The test system of experiment [18] is MV4-11. Put plainly: Induction of apoptosis in human MV4-11 cells assessed as early apoptotic cells at 50 uM after 72 hrs by annexin-V-FITC/propidium iodide staining-based flow cytometric method (reference value: 1.64%). It is filed as functional. A digest of the protocol: as §2
Experiment [19] has as its target T1, Bromodomain-containing protein 4. Put plainly: Inhibition of BRD4 in human MV4-11 cells assessed as downregulation of c-Myc protein expression after 6 hrs by Western blot method. Format: cell-based. A digest of the protocol:
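MV4-11 cells seeded at 3 × 10⁵ in 6-well plates, settled 30 min, then given graded compound concentrations or DMSO for 6 h. Probed with rabbit anti-c-Myc mAb and HRP-labelled secondary.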

The target is the same in experiment [20]. Put plainly: Inhibition of BRD4 in human MV4-11 cells assessed as downregulation of c-Myc gene expression after 6 hrs by qRT-PCR method. Format: cell-based. A digest of the protocol: as §4
In experiment [21] the test system is MV4-11. Put plainly: Cell cycle arrest in human MV4-11 cells assessed as accumulation at S phase at 50 uM after 24 hrs by propidium iodide staining-based flow cytometric method (reference value: 33.52%). Format: functional.
Experiment [22] addresses T1, Bromodomain-containing protein 4. Description: Inhibition of BRD4 in human MV4-11 cells assessed as downregulation of CDK6 gene expression after 6 hrs by qRT-PCR method. It is filed as cell-based. A digest of the protocol:
as §4

The target is the same in experiment [23]. Description: Binding affinity to N-terminal 6xHis-tagged human BRD4 bromodomain 1 expressed in Escherichia coli BL21 (DE3) assessed as change in melting temperature at 100 uM by SYPRO orange dye-based RT-PCR method (reference value: 0 degC).
The subject of experiment [24] is MV4-11. Put plainly: Antiproliferative activity against human MV4-11 cells after 3 days by Alamar blue assay. Format: functional, cell-based. A digest of the protocol:
as §3

The target of experiment [25] is T1, Bromodomain-containing protein 4. Put plainly: Binding affinity to N-terminal 6xHis-tagged human BRD4 bromodomain 1 expressed in Escherichia coli BL21 (DE3) assessed as change in melting temperature by SYPRO orange dye-based RT-PCR method.

Regarding `COc1cc(C(=O)NCC2CCCO2)cc(OC)c1OC` (configuration not stated), the inhibition (in general, the share of the control response that was lost under treatment) in experiment [1] was determined as 94%.
On the same count and under the same terms, with `COc1cc(C(=O)Nc2nnc(C)s2)cc(OC)c1OC` the figure was 90%.
Consider `COc1cc2c(cc1-c1c(C)noc1C)ncc1[nH]c(=O)n([C@H](C)c3ccccn3)c12`, for which the Activity in experiment [2] is reported as 33.1%; in experiment [3], 47.8%; in experiment [4], 0.718%; in [5] it was 90.86%; in experiment [6] it was 2.78%; in experiment [7], 18.4%. Also, the Activity in experiment [8] was found to be 6.36%.
For `COc1cc(C(=O)NCCc2cccs2)cc(OC)c1OC`, in experiment [9], the IC50 (commonly the concentration that gives 50% inhibition) came out at 6.4 µM.
For the compound `CCc1nnc(NC(=O)c2cc(OC)c(OC)c(OC)c2)s1`, the inhibition in [1] was 90%.
As for `COC(=O)C(CCSC)NC(=O)c1cc(OC)c(OC)c(OC)c1` (configuration not stated), in experiment [9], the IC50 worked out at 2.1 µM.
Still for that read-out and setting: under `COc1cc(C(=O)Nc2nccs2)cc(OC)c1OC` stands 4.3 µM.
In the case of `COc1cc(C(=O)Nc2nc(C)cs2)cc(OC)c1OC`, the inhibition in experiment [1] amounted to 96%.
In experiment [9], `COC(=O)C(CC(C)C)NC(=O)c1cc(OC)c(OC)c(OC)c1` (configuration not stated) displayed an IC50 of 8.5 µM.
Take `COc1cc(C(=O)NCCCn2ccnc2)cc(OC)c1OC`: the inhibition in [1] came to 90%.
Same read-out and setting: with `COc1cc(C(=O)NC2CCCC2)cc(OC)c1OC` the figure was 90%; with `CCC(CO)NC(=O)c1cc(OC)c(OC)c(OC)c1` (configuration not stated), 94%.
Turning to `COc1cc(C(=O)Nc2ccnn2C2CCCC2)cc(OC)c1OC`, the Activity in experiment [10] is 6.86%; in experiment [11], 79.1%; in experiment [13] it was 0.073%; in experiment [14] it was 16.83%; in [16] it was “Dose-dependent effect”; in [18], 4.06%. For the same compound, the Activity in experiment [21] is 16.83%; in [24], “Dose-dependent effect”; in [25] it was “Dose-dependent effect”. The ΔTm – broadly, the shift of the melting midpoint relative to a reference – in experiment [12] worked out at 3.31 °C; in experiment [23], 1.9 °C. This compound showed an IC50 in experiment [9] of 2.01 µM. The viability at 50 µM in experiment [15] is 89%. In addition, the inhibition result in [17], in experiment [19], in experiment [20] and in experiment [22] was “Dose-dependent effect” in each case.
In [9], `COCc1nnc(NC(=O)c2cc(OC)c(OC)c(OC)c2)s1` gave an IC50 of 11 µM.
On the same count and under the same terms, with `COc1cc(C(=O)NCCOc2ccccc2)cc(OC)c1OC` the figure was 6.6 µM.
